Reference: ChEMBL document CHEMBL5705904 (N Engl J Med, 2016)

Tests used:
[1] = molecular target: Tyrosine-protein kinase HCK (Homo sapiens, UniProt P08631); assay: Inhibition of recombinant HCK (unknown origin) preincubated for 1 hr in presence of ATP by Z-Lyte assay
Procedure, shortened: (§1)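 Recombinant kinase activity was measured by Z'-LYTE with ATP at each enzyme's Km. Inhibitor came from a 10 mM DMSO stock and was tested at 10 concentrations. Compound was preincubated with kinase for 1 h before ATP addition started the reaction, for about 2 h total compound-kinase exposure. IC50 is from 2–3 independent experiments.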

[2] = Apparent oral clearance in human at 400 mg, po administered for 8 days by LC-MS/MS analysis; type: ADME, organism-based; conditions: in vivo, time 8 day
Procedure, shortened: (§2)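 Steady-state plasma sampling on cycle 1 day 8 in patients, predose and 0.25, 0.5, 0.75, 1, 2, 4 and 6 h post-dose, into lithium heparin. Plasma was stored at -80°C. Drug was quantified by validated LC-MS/MS against a stable labeled internal standard, using only values at or above LLOQ and nominal sampling times.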

[3] = Cmax in human at 100 mg, po administered for 8 days by LC-MS/MS analysis; type: ADME, organism-based; conditions: in vivo, time 8 day; procedure, shortened: as §2
[4] = AUC(0 to 12 hrs) in human at 250 mg, po administered for 8 days by LC-MS/MS analysis; type: ADME, organism-based; conditions: in vivo, time 8 day; procedure, shortened: as §2
[5] = Tmax in human at 100 mg, po BID administered for 8 days by LC-MS/MS analysis; type: ADME, organism-based; conditions: in vivo, time 8 day
Procedure, shortened: (§3)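 Patient plasma sampled on cycle 1 day 8 at predose and 0.25, 0.5, 0.75, 1, 2, 4 and 6 h post-dose, in lithium heparin. […] Tmax read directly from each individual's data; summarized descriptively.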

[6] = Tmax in human at 400 mg, po administered for 8 days by LC-MS/MS analysis; type: ADME, organism-based; conditions: in vivo, time 8 day; procedure, shortened: as §3
[7] = molecular target: Proto-oncogene tyrosine-protein kinase Src (Homo sapiens, UniProt P12931); assay: Inhibition of recombinant SRC (unknown origin) preincubated for 1 hr in presence of ATP by Z-Lyte assay
Sequence of Proto-oncogene tyrosine-protein kinase Src (P12931 2-536 limits assumed): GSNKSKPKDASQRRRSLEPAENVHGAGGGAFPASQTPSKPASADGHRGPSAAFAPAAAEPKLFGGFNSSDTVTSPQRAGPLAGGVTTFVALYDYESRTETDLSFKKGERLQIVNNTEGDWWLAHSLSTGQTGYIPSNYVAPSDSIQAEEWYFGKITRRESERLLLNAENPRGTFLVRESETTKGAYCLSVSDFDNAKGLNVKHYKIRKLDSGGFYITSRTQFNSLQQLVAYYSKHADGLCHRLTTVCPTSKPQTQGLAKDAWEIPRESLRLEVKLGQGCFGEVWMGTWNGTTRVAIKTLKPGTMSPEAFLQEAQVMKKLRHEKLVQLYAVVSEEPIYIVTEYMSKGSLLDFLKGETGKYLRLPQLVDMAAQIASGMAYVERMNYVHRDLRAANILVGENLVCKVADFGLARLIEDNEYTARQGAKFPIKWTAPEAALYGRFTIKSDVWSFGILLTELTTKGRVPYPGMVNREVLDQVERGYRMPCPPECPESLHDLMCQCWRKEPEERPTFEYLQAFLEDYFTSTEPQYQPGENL

[8] = AUC(0 to 6 hrs) in human at 100 mg, po administered for 8 days by LC-MS/MS analysis; type: ADME, organism-based; conditions: in vivo, time 8 day; procedure, shortened: as §2
[9] = Terminal elimination half life in human at 175 mg, po administered for 8 days by LC-MS/MS analysis; type: ADME, organism-based; conditions: in vivo, time 8 day, read-out: LambdaZ (converted)
[10] = molecular target: T1, Tyrosine-protein kinase TXK (Homo sapiens, UniProt P42681); assay: Inhibition of recombinant TXK (unknown origin) preincubated for 1 hr in presence of ATP by Z-Lyte assay
T1 sequence (P42681 whole entry): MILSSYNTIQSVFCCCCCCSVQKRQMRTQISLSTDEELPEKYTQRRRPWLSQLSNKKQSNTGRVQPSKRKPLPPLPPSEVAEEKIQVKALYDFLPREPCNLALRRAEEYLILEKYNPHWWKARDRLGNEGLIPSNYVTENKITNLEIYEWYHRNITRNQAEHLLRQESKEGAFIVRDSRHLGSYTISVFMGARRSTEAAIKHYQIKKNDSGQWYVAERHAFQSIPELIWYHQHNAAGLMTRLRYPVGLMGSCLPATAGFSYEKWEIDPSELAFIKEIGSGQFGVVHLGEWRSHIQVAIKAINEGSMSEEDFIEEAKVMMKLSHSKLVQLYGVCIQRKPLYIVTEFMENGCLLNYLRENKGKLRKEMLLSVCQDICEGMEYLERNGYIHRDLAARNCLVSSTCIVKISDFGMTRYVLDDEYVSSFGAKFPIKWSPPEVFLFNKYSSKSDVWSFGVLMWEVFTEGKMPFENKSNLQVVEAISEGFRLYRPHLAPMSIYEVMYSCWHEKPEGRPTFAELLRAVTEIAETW

[11] = AUC(0 to infinity) in human at 400 mg, po administered for 8 days by LC-MS/MS analysis; type: ADME, organism-based; conditions: in vivo, time 8 day; procedure, shortened: as §2
[12] = Apparent oral clearance in human at 100 mg, po BID administered for 8 days by LC-MS/MS analysis; type: ADME, organism-based; conditions: in vivo, time 8 day; procedure, shortened: as §2
[13] = Apparent oral clearance in human at 100 mg, po administered for 8 days by LC-MS/MS analysis; type: ADME, organism-based; conditions: in vivo, time 8 day; procedure, shortened: as §2
[14] = AUC(0 to 12 hrs) in human at 400 mg, po administered for 8 days by LC-MS/MS analysis; type: ADME, organism-based; conditions: in vivo, time 8 day; procedure, shortened: as §2
[15] = Tmax in human at 100 mg, po administered for 8 days by LC-MS/MS analysis; type: ADME, organism-based; conditions: in vivo, time 8 day; procedure, shortened: as §3
[16] = AUC(0 to infinity) in human at 175 mg, po administered for 8 days by LC-MS/MS analysis; type: ADME, organism-based; conditions: in vivo, time 8 day; procedure, shortened: as §2
[17] = Half life in human at 100 mg, po BID administered for 8 days by LC-MS/MS analysis; type: ADME, organism-based; conditions: in vivo, time 8 day; procedure, shortened: as §2
[18] = Drug accumulation in human at 100 to 400 mg, po administered for 6 hrs by LC-MS/MS analysis; type: ADME, organism-based; conditions: in vivo, dose 100-400 mg
[19] = AUC(0 to 6 hrs) in human at 100 mg, po BID administered for 8 days by LC-MS/MS analysis; type: ADME, organism-based; conditions: in vivo, time 8 day; procedure, shortened: as §2
[20] = Cmax in human at 400 mg, po administered for 8 days by LC-MS/MS analysis; type: ADME, organism-based; conditions: in vivo, time 8 day; procedure, shortened: as §2
[21] = AUC(0 to 24 hrs) in human at 175 mg, po administered for 8 days by LC-MS/MS analysis; type: ADME, organism-based; conditions: in vivo, time 8 day; procedure, shortened: as §2
[22] = molecular target: Tyrosine-protein kinase Lck (Homo sapiens, UniProt P06239); assay: Inhibition of recombinant LCK (unknown origin) preincubated for 1 hr […] by Z-Lyte assay; procedure, shortened: as §1
Sequence of Tyrosine-protein kinase Lck (P06239 whole entry): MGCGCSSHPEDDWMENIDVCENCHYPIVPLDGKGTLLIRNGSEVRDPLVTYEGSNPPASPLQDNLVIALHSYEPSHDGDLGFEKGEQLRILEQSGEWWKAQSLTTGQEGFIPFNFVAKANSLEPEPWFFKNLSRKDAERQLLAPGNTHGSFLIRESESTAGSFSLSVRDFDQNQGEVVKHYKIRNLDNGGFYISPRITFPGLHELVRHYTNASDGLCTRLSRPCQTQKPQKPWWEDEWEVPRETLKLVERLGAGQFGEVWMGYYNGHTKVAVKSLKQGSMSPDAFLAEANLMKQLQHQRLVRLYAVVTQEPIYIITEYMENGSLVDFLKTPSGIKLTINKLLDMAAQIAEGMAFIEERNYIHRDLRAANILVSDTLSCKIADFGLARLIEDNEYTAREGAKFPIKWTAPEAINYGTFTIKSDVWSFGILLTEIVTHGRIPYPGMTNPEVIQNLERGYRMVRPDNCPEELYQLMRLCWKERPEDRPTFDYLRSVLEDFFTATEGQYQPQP

[23] = molecular target: Tyrosine-protein kinase Fgr (Homo sapiens, UniProt P09769); assay: Inhibition of recombinant FGR (unknown origin) preincubated for 1 hr in presence of ATP by Z-Lyte assay; procedure, shortened: as §1
Sequence of Tyrosine-protein kinase Fgr (P09769 whole entry): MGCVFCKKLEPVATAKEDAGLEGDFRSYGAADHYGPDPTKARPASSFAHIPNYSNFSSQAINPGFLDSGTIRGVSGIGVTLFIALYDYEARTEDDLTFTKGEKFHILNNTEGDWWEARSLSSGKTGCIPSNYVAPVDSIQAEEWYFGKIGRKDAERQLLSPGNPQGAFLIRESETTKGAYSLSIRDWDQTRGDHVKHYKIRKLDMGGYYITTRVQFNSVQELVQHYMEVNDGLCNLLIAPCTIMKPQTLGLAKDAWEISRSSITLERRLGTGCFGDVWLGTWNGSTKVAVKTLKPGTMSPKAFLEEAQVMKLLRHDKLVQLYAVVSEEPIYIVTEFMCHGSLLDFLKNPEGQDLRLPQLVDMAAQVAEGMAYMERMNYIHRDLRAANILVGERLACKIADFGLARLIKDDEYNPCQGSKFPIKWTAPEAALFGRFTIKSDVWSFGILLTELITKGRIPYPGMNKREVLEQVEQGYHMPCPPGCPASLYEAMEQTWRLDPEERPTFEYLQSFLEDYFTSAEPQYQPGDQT

[24] = Terminal elimination half life in human at 250 mg, po administered for 8 days by LC-MS/MS analysis; type: ADME, organism-based; conditions: in vivo, time 8 day, read-out: LambdaZ (converted)
[25] = AUC(0 to 24 hrs) in human at 400 mg, po administered for 8 days by LC-MS/MS analysis; type: ADME, organism-based; conditions: in vivo, time 8 day; procedure, shortened: as §2
[26] = Apparent volume of distribution during terminal phase in human at 400 mg, po administered for 8 days by LC-MS/MS analysis; type: ADME, organism-based; conditions: in vivo, time 8 day, read-out: Vz/F; procedure, shortened: as §2
[27] = Terminal elimination half life in human at 400 mg, po administered for 8 days by LC-MS/MS analysis; type: ADME, organism-based; conditions: in vivo, time 8 day, read-out: LambdaZ (converted)
[28] = molecular target: Tyrosine-protein kinase Yes (Homo sapiens, UniProt P07947); assay: Inhibition of recombinant YES1 (unknown origin) […] by Z-Lyte assay
Sequence of Tyrosine-protein kinase Yes (P07947 whole entry): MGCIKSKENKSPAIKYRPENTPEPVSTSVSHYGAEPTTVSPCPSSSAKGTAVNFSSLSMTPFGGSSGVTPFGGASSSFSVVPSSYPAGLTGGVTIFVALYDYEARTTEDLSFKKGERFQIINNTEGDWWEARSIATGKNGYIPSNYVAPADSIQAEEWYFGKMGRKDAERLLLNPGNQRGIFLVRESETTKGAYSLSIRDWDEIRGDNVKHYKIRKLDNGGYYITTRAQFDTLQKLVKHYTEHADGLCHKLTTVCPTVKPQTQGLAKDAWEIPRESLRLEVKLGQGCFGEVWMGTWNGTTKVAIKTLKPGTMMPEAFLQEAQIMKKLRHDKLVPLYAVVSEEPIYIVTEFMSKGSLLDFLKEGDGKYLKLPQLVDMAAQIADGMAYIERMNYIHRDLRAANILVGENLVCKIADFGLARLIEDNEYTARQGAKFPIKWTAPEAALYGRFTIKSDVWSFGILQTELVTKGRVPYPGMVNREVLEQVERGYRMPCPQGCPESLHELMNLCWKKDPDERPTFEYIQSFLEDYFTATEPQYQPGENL
Procedure, shortened: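 Recombinant YES1 run in a Z'-LYTE assay. Compound preincubated with kinase for 1 h before ATP was added to start the reaction. IC50 derived from independent experiments run head-to-head with the comparator.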

[29] = AUC(0 to 24 hrs) in human at 100 mg, po BID administered for 8 days by LC-MS/MS analysis; type: ADME, organism-based; conditions: in vivo, time 8 day; procedure, shortened: as §2
[30] = Cmax in human at 100 mg, po BID administered for 8 days by LC-MS/MS analysis; type: ADME, organism-based; conditions: in vivo, time 8 day; procedure, shortened: as §2
[31] = AUC(0 to 6 hrs) in human at 250 mg, po administered for 8 days by LC-MS/MS analysis; type: ADME, organism-based; conditions: in vivo, time 8 day; procedure, shortened: as §2

Sequence of Tyrosine-protein kinase HCK (P08631 whole entry): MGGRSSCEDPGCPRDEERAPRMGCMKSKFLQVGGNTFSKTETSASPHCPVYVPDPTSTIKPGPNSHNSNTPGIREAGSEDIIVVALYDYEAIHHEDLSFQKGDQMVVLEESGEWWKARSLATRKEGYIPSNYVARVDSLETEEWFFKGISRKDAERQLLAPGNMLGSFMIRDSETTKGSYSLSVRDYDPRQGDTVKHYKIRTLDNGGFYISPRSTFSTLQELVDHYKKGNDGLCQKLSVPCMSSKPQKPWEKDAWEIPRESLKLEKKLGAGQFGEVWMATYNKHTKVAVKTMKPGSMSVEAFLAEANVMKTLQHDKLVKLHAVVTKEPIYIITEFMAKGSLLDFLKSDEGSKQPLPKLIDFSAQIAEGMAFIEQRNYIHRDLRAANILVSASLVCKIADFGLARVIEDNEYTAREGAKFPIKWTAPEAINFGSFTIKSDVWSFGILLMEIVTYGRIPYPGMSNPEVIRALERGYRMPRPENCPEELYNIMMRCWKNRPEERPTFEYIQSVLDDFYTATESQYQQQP

Which IC50 [1] does the source give for `CC#CC(=O)N1CCC[C@H]1c1nc(-c2ccc(C(=O)Nc3ccccn3)cc2)c2c(N)nccn12` [ACALABRUTINIB] here?
Its IC50 is greater than 1 µM.

What about the CL/F [2] of the same molecule?
The CL/F was 5200 mL/min.

And the Cmax [3]?
The Cmax was 529 ng/mL.

And the AUC at 192 h [4]?
The AUC at 192 h was 2310 ng·h/mL.

And the Tmax [5]?
Its Tmax is 60 min.

What about the Tmax [6] of the same molecule?
The Tmax was 55.2 min.

And the IC50 [7]?
Its IC50 is greater than 1 µM.

And the AUC at 192 h [8]?
The AUC at 192 h was 584 ng·h/mL.

What about the k el at 192 h [9] of the same molecule?
Its k el at 192 h is 0.000194 s⁻¹.

And the IC50 [10]?
The IC50 was 0.368 µM.

And the AUC(0-inf) [11]?
Its AUC(0-inf) is 1870 ng·h/mL.

And the CL/F [12]?
The CL/F was 2750 mL/min.

What about the CL/F [13] of the same molecule?
The CL/F was 3000 mL/min.

What about the AUC at 192 h [14] of the same molecule?
The AUC at 192 h was 1850 ng·h/mL.

What about the Tmax [15] of the same molecule?
The Tmax was 48.6 min.

And the AUC(0-inf) [16]?
Its AUC(0-inf) is 1160 ng·h/mL.

What about the half-life [17] of the same molecule?
Its half-life is 67.8 min.

And the Drug uptake [18]?
The Drug uptake was “Not Active”.

What about the AUC at 192 h [19] of the same molecule?
The AUC at 192 h was 826 ng·h/mL.

What about the Cmax [20] of the same molecule?
The Cmax was 902 ng/mL.

What about the AUC at 192 h [21] of the same molecule?
Its AUC at 192 h is 1160 ng·h/mL.

And the IC50 [22]?
Its IC50 is greater than 1 µM.

What about the IC50 [23] of the same molecule?
Its IC50 is greater than 1 µM.

What about the k el at 192 h [24] of the same molecule?
The k el at 192 h was 0.000206 s⁻¹.

What about the AUC at 192 h [25] of the same molecule?
Its AUC at 192 h is 1870 ng·h/mL.

What about the Vd/F [26] of the same molecule?
Its Vd/F is 677 L.

And the k el at 192 h [27]?
Its k el at 192 h is 0.000161 s⁻¹.

What about the IC50 [28] of the same molecule?
The IC50 was greater than 1 µM.

What about the AUC at 192 h [29] of the same molecule?
The AUC at 192 h was 1850 ng·h/mL.

And the Cmax [30]?
Its Cmax is 827 ng/mL.

What about the AUC at 192 h [31] of the same molecule?
The AUC at 192 h was 1990 ng·h/mL.
